These results are taken from ChEMBL document CHEMBL1141138, “A novel immunostimulator, N-[alpha-O-benzyl-N-(acetylmuramyl)-L-alanyl-D-isoglutaminyl]-N6-trans-(m-nitrocinnamoyl)-L-lysine, and its adjuvancy on the hepatitis B surface antigen” (J Med Chem, 2005).

The structures appear in SMILES notation. Where “and” joins values, the source holds several entries; their conditions need not be identical. Equal entries are not always repeated.

The nature of data set [1]: In vivo toxicity (100 mg/kg) is assessed as increase in mass index of mice thymus cells relative to control (44.1+/-5.13). The data set is classed as organism-based. Particulars: mouse.
The nature of data set [2]: In vivo toxicity (100 mg/kg) is assessed as mass index in mice thymus cells. The data set is classed as organism-based. Particulars: mouse.
The subject of data set [3] is Mus musculus. Briefly: Effect (2.0 mg/kg/day*7 days, i.v.) on cyclophosphamide (CY, i.p.) treated mice (immunosuppressed animal model) assessed by CD4+/CD8+ ratio in peripheral blood mononuclear cells. The data set is classed as functional.
The nature of data set [4]: Effect of compound (10e-8 mol/L) on secretion of Interleukin-2 treated with bone marrow-derived dendritic cells in presence of lipopolysaccharide. Format: functional, Mus musculus. The gist of the method:
(§1)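 BMDCs came from BALB/c bone marrow adherent cells grown with IL-4 and GM-CSF (10 ng/mL each); half the medium was renewed every other day. On day 5 cells were preincubated with compound for 30 min, then held ±LPS (1.0 μg/mL) for 48 h. Supernatant IL-2 and IL-12 (pg/mL) were measured by sandwich ELISA. Detection limits were 15.0 and 7.8 pg/mL.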

Data set [5] can be described thus: Effect of compound (10e-6 mol/L) on secretion of Interleukin-2 treated with bone marrow-derived dendritic cells in presence of lipopolysaccharide. The data set is classed as functional, Mus musculus. The gist of the method:
as §1

A short description of data set [6]: Effect of compound (10e-6 mol/L) on secretion of Interleukin-12 treated with bone marrow-derived dendritic cells in presence of lipopolysaccharide. Format: functional, Mus musculus. In outline:
as §1

Data set [7] is filed under the species Mus musculus. Briefly: Effect of compound (10e-7 mol/L) on rate of proliferation of murine splenocytes in absence of concanavalin A compared to control. Format: functional. In outline:
(§2)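 Normal murine splenocytes were exposed to compound with or without concanavalin A (2 μg/mL) for 72 h. Proliferation was read by MTT as OD570. Increased rate (%) was taken versus the matching control without or with ConA. Mean ± SD.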

Data set [8] in a line: Effect of compound (10e-9 mol/L) on secretion of Interleukin-2 treated with bone marrow-derived dendritic cells in presence of lipopolysaccharide. The data set is classed as functional, Mus musculus. In outline: as §1
The nature of data set [9]: In vivo toxicity (500 mg/kg) is assessed as increase in mass index of mice spleen cells relative to control (56.4+/-11.5). Format: organism-based. The following applies: mouse.
Data set [10] is described as follows: Effect of compound (10e-8 mol/L) on secretion of Interleukin-12 treated with bone marrow-derived dendritic cells in presence of lipopolysaccharide. Format: functional, Mus musculus. The gist of the method:
as §1

A short description of data set [11]: Effect of compound (10e-6 mol/L) on secretion of Interleukin-2 treated with bone marrow-derived dendritic cells in absence of lipopolysaccharide. Format: functional, Mus musculus. In outline:
as §1

Data set [12] concerns P815. Briefly: In vitro stimulatory effect on increased rate of allogenic CTL cytotoxicity on P815 cells mediated by BMDC in presence of LPS. The data set is classed as functional, Mus musculus. In outline:
(§3)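 BALB/c (H-2d) BMDCs were pretreated with compound ±LPS for 24 h, then cocultured in quadruplicate with C57BL/6J (H-2b) splenocytes. Effectors harvested on day 6 were set to 5 × 10^5 cells and incubated with 1 × 10^4 P815 (H-2d) targets for 5 h. LDH release was read at OD450. Specific release = (E−S)/(M−S)×100; maximum release used 1% Triton X-100.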

Data set [13] is described as follows: In vivo toxicity (500 mg/kg) is assessed as mass index in mice spleen cells. The data set is classed as organism-based. Particulars: mouse.
The species named for data set [14] is Mus musculus. Briefly: Effect of compound (10e-8 mol/L) on rate of proliferation of murine splenocytes in absence of concanavalin A compared to control. The data set is classed as functional. In outline: as §2
Data set [15] deals with Mus musculus. Briefly: Effect (0.5 mg/kg/day*7 days, i.v.) on cyclophosphamide (CY, i.p.) treated mice (immunosuppressed animal model) assessed by CD4+/CD8+ ratio in peripheral blood mononuclear cells. The data set is classed as functional.
The nature of data set [16]: Effect of compound (10e-7 mol/L) on secretion of Interleukin-2 treated with bone marrow-derived dendritic cells in absence of lipopolysaccharide. The data set is classed as functional, Mus musculus. In outline: as §1
The species named for data set [17] is Mus musculus. Briefly: Effect of compound (10e-6 mol/L) on rate of proliferation of murine splenocytes in presence of concanavalin A compared to control. The data set is classed as functional. The gist of the method:
as §2

The next data set concerns P388. Briefly: Increased inhibitory ratio against P388 mice tumor cells compared to control. The data set is classed as functional, Mus musculus. The gist of the method:
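Thioglycollate-elicited peritoneal macrophages from C57BL/6J mice (harvested 3 days after ip TG) were coincubated with P388 leukemia cells and compound for 72 h. P388 with compound alone served as the toxicity control. Surviving tumor cells were read by MTT at 570 nm, reference 630 nm. The inhibitory ratio was taken versus control.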

Data set [18] is described as follows: Effect of compound (10e-8 mol/L) on secretion of Interleukin-12 treated with bone marrow-derived dendritic cells in absence of lipopolysaccharide. The data set is classed as functional, Mus musculus. In outline: as §1
Data set [19] can be described thus: Effect of compound (10e-7 mol/L) on secretion of Interleukin-12 treated with bone marrow-derived dendritic cells in presence of lipopolysaccharide. The data set is classed as functional, Mus musculus. The gist of the method:
as §1

Data set [20] concerns Mus musculus. Briefly: Effect (10 mg/kg/day*7 days, i.v.) on cyclophosphamide (CY, i.p.) treated mice (immunosuppressed animal model) assessed by CD4+/CD8+ ratio in peripheral blood mononuclear cells. Format: functional. The gist of the method:
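Male C57BL/6J mice given cyclophosphamide 30 (mg/kg)/day ip for 5 consecutive days, then randomized and dosed iv for 7 consecutive days. PBMCs collected on day 8; ratio of CD3+CD4+ to CD3+CD8+ T cells measured by flow cytometry (CD4-FITC, PE anti-CD8 staining). n = 3.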

Data set [21] can be described thus: In vivo toxicity (500 mg/kg) is assessed as mass index in mice thymus cells. The data set is classed as organism-based. Particulars: mouse.
Data set [22] is filed under the species Mus musculus. Briefly: Effect of compound (10e-9 mol/L) on rate of proliferation of murine splenocytes in presence of concanavalin A compared to control. The data set is classed as functional. In outline: as §2
The nature of data set [23]: Effect of compound (10e-8 mol/L) on secretion of Interleukin-2 treated with bone marrow-derived dendritic cells in absence of lipopolysaccharide. Format: functional, Mus musculus. The gist of the method: as §1
Data set [24] is filed under the species Mus musculus. Briefly: Effect of compound (10e-6 mol/L) on rate of proliferation of murine splenocytes in absence of concanavalin A compared to control. Format: functional. In outline:
as §2

Data set [25] in a line: In vivo toxicity (100 mg/kg) is assessed as increase in mass index of mice spleen cells relative to control (56.4+/-11.5). Format: organism-based. The following applies: mouse.
Data set [26] concerns P815. Briefly: In vitro stimulatory effect on specific release of allogenic CTL cytotoxicity on P815 cells mediated by BMDC in presence of LPS. Format: functional, Mus musculus. In outline: as §3
A short description of data set [27]: Effect of compound (10e-9 mol/L) on secretion of Interleukin-12 treated with bone marrow-derived dendritic cells in presence of lipopolysaccharide. The data set is classed as functional, Mus musculus. In outline: as §1
Data set [28] is described as follows: Effect of compound (10e-7 mol/L) on secretion of Interleukin-12 treated with bone marrow-derived dendritic cells in absence of lipopolysaccharide. The data set is classed as functional, Mus musculus. The gist of the method: as §1
The species named for data set [29] is Mus musculus. Briefly: Effect of compound (10e-7 mol/L) on rate of proliferation of murine splenocytes in presence of concanavalin A compared to control. Format: functional. In outline:
as §2

The species named for data set [30] is Mus musculus. Briefly: Effect of compound (10e-9 mol/L) on rate of proliferation of murine splenocytes in absence of concanavalin A compared to control. The data set is classed as functional. In outline:
as §2

Data set [31] is described as follows: Effect of compound (10e-6 mol/L) on secretion of Interleukin-12 treated with bone marrow-derived dendritic cells in absence of lipopolysaccharide. The data set is classed as functional, Mus musculus. The gist of the method:
as §1

The nature of data set [32]: In vivo toxicity (100 mg/kg) is assessed as mass index in mice spleen cells. The data set is classed as organism-based. Particulars: mouse.
For data set [33], the species on record is Mus musculus. Briefly: Effect of compound (10e-8 mol/L) on rate of proliferation of murine splenocytes in presence of concanavalin A compared to control. The data set is classed as functional. In outline:
as §2

Data set [34] is described as follows: Effect of compound (10e-7 mol/L) on secretion of Interleukin-2 treated with bone marrow-derived dendritic cells in presence of lipopolysaccharide. Format: functional, Mus musculus. In outline:
as §1

Data set [35] deals with P815. Briefly: In vitro stimulatory effect on increased rate of allogenic CTL cytotoxicity on P815 cells mediated by BMDC in absence of LPS. The data set is classed as functional, Mus musculus. In outline:
as §3

The test system of data set [36] is P815. Briefly: In vitro stimulatory effect on specific release of allogenic CTL cytotoxicity on P815 cells mediated by BMDC in absence of LPS. The data set is classed as functional, Mus musculus. The gist of the method:
as §3

`CC(=O)N[C@H]1[C@@H](OCc2ccccc2)O[C@H](CO)[C@@H](O)[C@@H]1O[C@H](C)C(=O)N[C@@H](C)C(=O)N[C@H](CCC(=O)N[C@@H](CCCCNC(=O)/C=C/c1cccc([N+](=O)[O-])c1)C(N)=O)C(N)=O`: the Mass index in [1] was -1.4% and -2.8%; in [2], 42.8 mg/10g body weight; in data set [9], 53%; in data set [13], 86.1 mg/10g body weight; in data set [21], 43.5 mg/10g body weight; in data set [25] it was 6%. Also, the Mass index in [32] is 59.9 mg/10g body weight. The values for the Ratio with Mus musculus [3], in the data set on Mus musculus [15] and in the data set on Mus musculus [20] were 4.14, 3.18 and 4.47, respectively. Further, the Activity in [4] worked out at 107 pg/mL; in data set [5], 132 pg/mL; in data set [6], 988 pg/mL; in data set [8] it was 94.8 pg/mL; in data set [10] it was 819 pg/mL; in data set [11], 103 pg/mL. Besides, the Activity stood at 76 pg/mL in data set [16]; 725 pg/mL in data set [18]; 838 pg/mL in data set [19]; 60 pg/mL in data set [23]; 800 pg/mL in data set [27]; 786 pg/mL in data set [28]. Moreover, the Activity amounted to 918 pg/mL in [31] and 117 pg/mL in data set [34]. In addition, the Increase is 75% in the data set filed under Mus musculus [7]; 82% and 49% and 28% in the data set with P815 [12]; 27.3% in the data set listed under Mus musculus [14]; 82% in the data set filed under Mus musculus [17]; 7.8% in the data set listed under Mus musculus [22]; 191% in the data set filed under Mus musculus [24]. Moreover, the Increase in the data set filed under Mus musculus [29] stood at 38%; in the data set filed under Mus musculus [30], 5.41%; in the data set filed under Mus musculus [33] it was 15%. In the data set on P388, the IR turned out to be 71%. The Release with P815 [26] is 35.7% and 31.3% and 28.5% and 23.8%.

With `O=P1(N(CCCl)CCCl)NCCCO1` (stereo not drawn) [CYCLOPHOSPHAMIDE ANHYDROUS], the Ratio with Mus musculus [20] worked out at 2.4.

As for `CCCCCCCCCCCCCCCCCC(=O)NCCCC[C@H](NC(=O)CC[C@@H](NC(=O)[C@H](C)NC(=O)[C@@H](C)O[C@H]1[C@H](O)[C@@H](CO)OC(O)[C@@H]1NC(C)=O)C(N)=O)C(=O)O` (stereo partly drawn) [ROMURTIDE], the Increase in the data set on P815 [35] turned out to be 187%; with P815 [12], 45%; in the data set listed under Mus musculus [17], 67%; in the data set filed under Mus musculus [24], 122%. The IR in the data set on P388 came to 45%. Besides, the Release was 30.7% with P815 [26] and 31.7% in the data set with P815 [36].
